Results reported in ChEMBL document CHEMBL1125776, “Enantioselective and diastereoselective hydroxylation of bufuralol. Absolute configuration of the 7-(1-hydroxyethyl)-2-[1-hydroxy-2-(tert-butylamino)ethyl]benzofurans, the benzylic hydroxylation metabolites” (J Med Chem, 1991).

Legend:
[1] = species on record: Rattus norvegicus; assay: Compound was tested for the rate of formation in rat liver microsomes; type: functional
Summary of the method: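 Liver microsomes from male Sprague-Dawley rats (~150 g) prepared at 0-4 °C. Incubated with (1'R)- or (1'S)-bufuralol 200 μM, 3 mg protein, NADP+ 1 mM, glucose 6-phosphate 20 mM, MgCl2 10 mM, G6PDH 5 units, 0.20 M phosphate pH 7.4, 37 °C, 30 min. Alcohol diastereomers derivatized with (R)-PEIC, reversed-phase HPLC at 248 nm against internal standard, calibration 10-60 μg.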

[2] = species on record: Homo sapiens; assay: Compound was tested for the rate of formation in human liver microsomes 112; type: functional
Summary of the method: (§1)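 Human liver microsomes from frozen bank tissue, washed and resuspended in 100 mM potassium phosphate/20% glycerol/1 mM EDTA, pH 7.4. Incubated with (1'R)- or (1'S)-bufuralol 200 μM, 3 mg protein, NADP+ 1 mM, glucose 6-phosphate 20 mM, MgCl2 10 mM, G6PDH 5 units, 0.20 M phosphate pH 7.4, 37 °C, 30 min. Benzylic alcohols derivatized with (R)-PEIC, reversed-phase HPLC at 248 nm against internal standard, calibration 2-10 μg.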

[3] = species on record: Homo sapiens; assay: Compound was tested for the rate of formation in human liver microsomes 114; type: functional; summary of the method: as §1
[4] = species on record: Homo sapiens; assay: Compound was tested for the rate of formation in human liver microsomes 108; type: functional; summary of the method: as §1
[5] = species on record: Homo sapiens; assay: Mean of rate of formation in all human liver microsomes.; type: functional, organism-based; parameters: unit not given here; summary of the method: as §1
[6] = species on record: Homo sapiens; assay: Compound was tested for the rate of formation in human liver microsomes 116; type: functional; summary of the method: as §1

Row | SMILES | Rate of formation (pM min-1 (mg of protein)-1) [1] | Rate of formation (pM min-1 (mg of protein)-1) [2] | Rate of formation (pM min-1 (mg of protein)-1) [3] | Rate of formation (pM min-1 (mg of protein)-1) [4] | Mean [5] | Rate of formation (pM min-1 (mg of protein)-1) [6]
1 | C[C@@H](O)c1cccc2cc([C@H](O)CNC(C)(C)C)oc12 | 2270 | 54.5 | 61.7 | 74.5 | 66.5 | 75.3
2 | C[C@H](O)c1cccc2cc([C@H](O)CNC(C)(C)C)oc12 | 500 | 136 | 211 | 363 | 266 | 355
3 | C[C@H](O)c1cccc2cc([C@@H](O)CNC(C)(C)C)oc12 | 96.1 | 32 | 58.8 | 101 | 66.6 | 74.9
4 | C[C@@H](O)c1cccc2cc([C@@H](O)CNC(C)(C)C)oc12 | 741 | 48.9 | 62.1 | 86.5 | 70.2 | 83.3
